Source: PMC5008228 (Journal of Parkinson's Disease, 2016)
“And” between values parts separate entries of the source, which are not always exact repeats. Equal entries are not always repeated. “Also recorded” adds a separate entry of the source.

Columns and labels:
Assay type in all cases: in vivo, human
[1] = test system: PDD or DLB participants; assay: Mini Mental State Examination; conditions: for MMSE score: individual participants; for MMSE score, AVG: group AVG (Screening AVG 15.4); for Average increase in MMSE: six months (24-week) compared to baseline
[2] = test system: PDD or DLB participants; assay: Scales for Outcomes in Parkinson's disease-Cognition; conditions: for SCOPA-Cog (**/43) score: individual participants; for Average increase in SCOPA-Cog: six months compared to baseline
[3] = test system: PDD or DLB participants; assay: Safety and tolerability, adverse events
[4] = test system: PDD or DLB participants; assay: QTc interval by EKG; conditions: returned to normal range in subsequent visits
[5] = test system: PDD or DLB participants; assay: Laboratory blood chemistry; conditions: 150 mg group
How it was run: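 PDD or DLB participants (n = 5 at 150 mg, n = 7 at 300 mg) took oral doses daily for 24 weeks. Blood chemistry (lipids, phosphate, bilirubin, electrolytes, lipase, α-amylase, ALT, AST) plus CBC with differential were drawn every two weeks for the first two months, then monthly. EKGs and physical/neurological exams were done at the same visits.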

[6] = test system: homovanillic acid (HVA); assay: HVA measurement by ELISA
[7] = test system: α-synuclein; assay: α-synuclein sandwich ELISA in CSF and plasma; conditions: for Plasma α-synuclein vs baseline: 2 months
[8] = test system: DJ-1; assay: Neurodegenerative disease magnetic bead panel, DJ-1
[9] = test system: S100B; assay: Neurodegenerative disease magnetic bead panel, S100B
[10] = test system: Neuron Specific Enolase (NSE); assay: Neurodegenerative disease magnetic bead panel, NSE; conditions: 6 months
[11] = test system: total tau; assay: Neurodegenerative disease magnetic bead panel, total tau and p-tau181
[12] = test system: Aβ40; assay: Neurodegenerative disease magnetic bead panel, Aβ40
[13] = test system: Aβ42; assay: Neurodegenerative disease magnetic bead panel, Aβ42; conditions: 150 mg group

- CSF NSE level vs baseline ([10]; 150 mg group): significantly reduced
- CSF NSE level vs baseline ([10]; 300 mg group): significantly reduced
Compound: Cc1cn(-c2cc(NC(=O)c3ccc(C)c(Nc4nccc(-c5cccnc5)n4)c3)cc(C(F)(F)F)c2)cn1 [Nilotinib]
- MMSE score ([1]; 300 ng (sub-heading as printed) oral daily, Week-12): 29 and 26 and 25 and 28 and 1 and 6
- MMSE score ([1]; 300 ng (sub-heading as printed) oral daily, Week-16): 27 and 29 and 25 and 14 and 6 and 12
- MMSE score ([1]; 300 ng (sub-heading as printed) oral daily, Week-20): 26 and 30 and 25 and 24 and 2 and 6
- MMSE score ([1]; 300 ng (sub-heading as printed) oral daily, Week-24): 28 and 30 and 25 and 26 and 5 and 9
- MMSE score, AVG ([1]; 150 mg oral daily, Week-4): 17.4
- MMSE score ([1]; 150 mg oral daily, Week-4): 20 and 0 and 11 and 28
- MMSE score, AVG ([1]; 150 mg oral daily, Week-8): 18
- MMSE score ([1]; 150 mg oral daily, Week-8): 22 and 1 and 11 and 29 and 27
- MMSE score, AVG ([1]; 150 mg oral daily, Week-12): 18
- MMSE score ([1]; 150 mg oral daily, Week-12): 21 and 1 and 11 and 29 and 28
- MMSE score, AVG ([1]; 150 mg oral daily, Week-16): 18.6
- MMSE score ([1]; 150 mg oral daily, Week-16): 26 and 1 and 8 and 30 and 28
- MMSE score, AVG ([1]; 150 mg oral daily, Week-20): 18.4
- MMSE score ([1]; 150 mg oral daily, Week-20): 26 and 1 and 10 and 30 and 25
- MMSE score, AVG ([1]; 150 mg oral daily, Week-24): 19.25
- MMSE score ([1]; 150 mg oral daily, Week-24): 23 and 2 and 29
- Average increase in MMSE ([1]; 150 mg oral daily): 3.85 points
- Average increase in MMSE ([1]; 300 mg oral daily): 3.5 points
- SCOPA-Cog (**/43) score, AVG ([2]; 150 mg oral daily, Week-8, group AVG (Screening AVG 9.4)): 10
- SCOPA-Cog (**/43) score ([2]; 150 mg oral daily, Week-8): 5 and 0 and 4 and 23 and 18
- SCOPA-Cog (**/43) score, AVG ([2]; 150 mg oral daily, Week-20, group AVG (Screening AVG 9.4)): 9.6
- SCOPA-Cog (**/43) score ([2]; 150 mg oral daily, Week-20): 3 and 1 and 0 and 26 and 18
- SCOPA-Cog (**/43) score, AVG ([2]; 150 mg oral daily, Week-24, group AVG (Screening AVG 9.4)): 11.25
- SCOPA-Cog (**/43) score ([2]; 150 mg oral daily, Week-24): 4 and 0 and 23 and 18
- Average increase in SCOPA-Cog ([2]; 150 mg oral daily): 1.85 points
- SCOPA-Cog (**/43) score, AVG ([2]; 300 mg oral daily, Week-8, group AVG (Screening AVG 10.33)): 12.17
- SCOPA-Cog (**/43) score ([2]; 300 mg oral daily, Week-8): 22 and 30 and 11 and 9 and 0 and 1
- SCOPA-Cog (**/43) score, AVG ([2]; 300 mg oral daily, Week-20, group AVG (Screening AVG 10.33)): 13.3
- SCOPA-Cog (**/43) score ([2]; 300 mg oral daily, Week-20): 21 and 30 and 19 and 10 and 0
- SCOPA-Cog (**/43) score, AVG ([2]; 300 mg oral daily, Week-24, group AVG (Screening AVG 10.33)): 12.33
- SCOPA-Cog (**/43) score ([2]; 300 mg oral daily, Week-24): 22 and 31 and 10 and 0 and 1
- Average increase in SCOPA-Cog ([2]; 300 mg oral daily): 2 points
- Serious adverse events (one participant each) ([3]; 150 mg group, n = 5): hospitalized with pneumonia and UTI
- Serious adverse events (one participant each) ([3]; 300 mg group, n = 7): withdrawn at week 4 and diagnosed with myocardial infarct and left bundle block; also recorded: hospitalized with urinary tract infection (UTI)
- Safety and tolerability ([3]; once daily oral 150 mg or 300 mg, subjects with PDD or DLB): may be safe and tolerated
- QTc finding in participant NIL 8 ([4]; 150 mg group): slight QTc prolongation >450 ms at week 8
- QTc finding in participant NIL 15 ([4]; 300 mg group): two episodes of QTc prolongation >450 ms at week 2 and week 8
- AEs below normal range of alanine aminotransferase (ALT) level (<100%) [5]: three
- CSF homovanillic acid (HVA) vs baseline ([6]; 150 mg group, 2 months, t-test): significantly increased
- CSF homovanillic acid (HVA) vs baseline ([6]; 150 mg group, 6 months): remained elevated (non-significant)
- CSF homovanillic acid (HVA) vs baseline ([6]; 300 mg group, 6 months): significantly increased
- Plasma α-synuclein at 6 months compared to 2 months ([7]; 150 mg group): significantly higher
- CSF α-synuclein vs baseline ([7]; 150 mg group, 2 and 6 months): slightly reduced
- Plasma α-synuclein vs baseline ([7]; 150 mg group): slightly reduced
- CSF α-synuclein at 2 months compared to 6 months ([7]; 150 mg group, t-test): significantly (t-test) lower
- Plasma α-synuclein vs baseline ([7]; 300 mg group): significantly reduced
- Plasma α-synuclein ([7]; 300 mg group, 6 months): returned to baseline
- CSF α-synuclein ([7]; 300 mg group, between baseline, 2 and 6 months): unaltered
- CSF DJ-1 ([8]; 150 mg group): trended towards a decrease
- CSF DJ-1 vs baseline ([8]; 300 mg group, six months): significantly reduced
- CSF S100B level ([9]; 150 mg group): gradually reduced
- CSF S100B level ([9]; 300 mg group): gradually reduced
- CSF total tau vs baseline ([11]; 150 mg group, 2 months): significantly reduced
- CSF total tau vs baseline ([11]; 300 mg group, 6 months): significantly reduced
- CSF Aβ40 ([12]; 150 mg group): No changes
- CSF Aβ40 vs baseline ([12]; 300 mg group, 6 months): significantly reduced
- CSF Aβ42 [13]: No changes
